“And” between values parts separate entries of the source, which are not always exact repeats. Identical values can stand only once.
test system: U2OS; test: Multiplex assay against U2OS; assay type: toxicity, cell-based; details: human, 12 h, 1 µM, compound concentration 1 uM
Outline: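 Four dyes were applied at seeding to live cells: Hoechst33342, BioTracker Green Microtubule Cytoskeleton Dye, MitoTracker Red and Annexin V Alexa Fluor 680. Imaging after compound addition used a CQ1 microscope at 37°C and 5% CO2. CellPathfinder machine-learning gating then sorted cells into Hoechst high-intensity objects or normal cells, normal cells into healthy, pyknosed or fragmented nuclei, and pyknosed cells into mitotic or apoptotic, with tubulin, mitochondrial-mass and membrane-permeability phenotypes given as per cents of healthy-nucleus cells.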

SMILES | Population Apoptotic (%) | Population Fragmented Nuclei (%) | Population Healthy Nuclei (%) | Population Hoechst High Intensity Objects (%) | Population Membrane Permeable-Phenotype (%) | Population Mitotic Cells (%) | Population Normal (%) | Population Pyknosed Nuclei (%) | Population Tubulin-Different-Phenotype (%) | Total Cell Count
OCCCNc1cc(-c2ccnc(Nc3cccc(Cl)c3)n2)ccn1 | 88% and 80% | 38% and 27% | 52% and 51% | 3% and 5% | 8% and 10% | 11% and 20% | 97% and 94% | 9% and 20% | 4% and 5% | 200 and 76
Cc1nn(C)c2nc(NNC(=O)Nc3cc(Cl)nc(Cl)c3)cc(C(C)C)c12 | 76% and 72% | 23% and 14% | 66% and 76% | 1% and 2% | 5% and 10% | 24% and 27% | 98% and 97% | 9% and 8% | 2% and 7% | 268 and 131

same assay, conditions: human, 12 h, 1 µM, compound concentration 1 uM

SMILES | Population Mitochondria Different-Phenotype (%)
Cc1nn(C)c2nc(NNC(=O)Nc3cc(Cl)nc(Cl)c3)cc(C(C)C)c12 | 3% and 7%

same assay, conditions: human, 12 h, 10 µM, compound concentration 10 uM

SMILES | Population Apoptotic (%) | Population Fragmented Nuclei (%) | Population Healthy Nuclei (%) | Population Hoechst High Intensity Objects (%) | Population Membrane Permeable-Phenotype (%) | Population Mitochondria Different-Phenotype (%) | Population Mitotic Cells (%) | Population Normal (%) | Population Pyknosed Nuclei (%) | Population Tubulin-Different-Phenotype (%)
OCCCNc1cc(-c2ccnc(Nc3cccc(Cl)c3)n2)ccn1 | 85% and 91% | 37% and 24% | 56% and 64% | 4% and 10% | 46% and 47% | 36% and 51% | 14% and 8% | 95% and 89% | 6% and 11% | 46% and 61%
Cc1nn(C)c2nc(NNC(=O)Nc3cc(Cl)nc(Cl)c3)cc(C(C)C)c12 | 77% and 47% | 21% and 15% | 56% and 63% | 7% and 4% | 75% and 57% | 46% and 63% | 22% and 52% | 92% and 95% | 21% | 80% and 77%

same assay, conditions: human, 12 h, 10 µM, compound concentration 10 uM

SMILES | Total Cell Count
OCCCNc1cc(-c2ccnc(Nc3cccc(Cl)c3)n2)ccn1 | 237 and 118
Cc1nn(C)c2nc(NNC(=O)Nc3cc(Cl)nc(Cl)c3)cc(C(C)C)c12 | 222 and 104

same assay, conditions: human, 24 h, 1 µM, compound concentration 1 uM

SMILES | Population Apoptotic (%) | Population Fragmented Nuclei (%) | Population Healthy Nuclei (%) | Population Hoechst High Intensity Objects (%) | Population Membrane Permeable-Phenotype (%) | Population Mitochondria Different-Phenotype (%) | Population Mitotic Cells (%) | Population Normal (%) | Population Pyknosed Nuclei (%) | Population Tubulin-Different-Phenotype (%)
OCCCNc1cc(-c2ccnc(Nc3cccc(Cl)c3)n2)ccn1 | 96% and 94% | 43% and 40% | 43% and 33% | 7% | 10% and 16% | 10% and 25% | 4% and 5% | 92% | 13% and 25% | 6% and 16%
Cc1nn(C)c2nc(NNC(=O)Nc3cc(Cl)nc(Cl)c3)cc(C(C)C)c12 | 80% and 93% | 20% and 17% | 71% and 73% | 0% and 2% | 4% and 9% | 2% and 4% |  | 99% and 97% | 8% and 9% | 1% and 4%

same assay, conditions: human, 24 h, 1 µM, compound concentration 1 uM

SMILES | Total Cell Count
OCCCNc1cc(-c2ccnc(Nc3cccc(Cl)c3)n2)ccn1 | 200 and 77
Cc1nn(C)c2nc(NNC(=O)Nc3cc(Cl)nc(Cl)c3)cc(C(C)C)c12 | 328 and 168

same assay, conditions: human, 24 h, 10 µM, compound concentration 10 uM

SMILES | Population Apoptotic (%) | Population Fragmented Nuclei (%) | Population Healthy Nuclei (%) | Population Hoechst High Intensity Objects (%) | Population Membrane Permeable-Phenotype (%) | Population Mitochondria Different-Phenotype (%) | Population Mitotic Cells (%) | Population Normal (%) | Population Pyknosed Nuclei (%) | Population Tubulin-Different-Phenotype (%)
OCCCNc1cc(-c2ccnc(Nc3cccc(Cl)c3)n2)ccn1 | 88% and 95% | 37% and 30% | 50% and 49% | 11% and 12% | 34% and 43% | 40% and 54% | 12% and 4% | 88% and 87% | 12% and 20% | 37% and 61%
Cc1nn(C)c2nc(NNC(=O)Nc3cc(Cl)nc(Cl)c3)cc(C(C)C)c12 | 78% and 69% | 19% and 16% | 49% and 61% | 5% and 2% | 69% and 42% | 58% and 51% | 21% and 30% | 94% and 97% | 31% and 21% | 77% and 57%

same assay, conditions: human, 24 h, 10 µM, compound concentration 10 uM

SMILES | Total Cell Count
OCCCNc1cc(-c2ccnc(Nc3cccc(Cl)c3)n2)ccn1 | 229 and 128
Cc1nn(C)c2nc(NNC(=O)Nc3cc(Cl)nc(Cl)c3)cc(C(C)C)c12 | 218 and 110

same assay, conditions: human, 48 h, 1 µM, compound concentration 1 uM

SMILES | Population Apoptotic (%) | Population Fragmented Nuclei (%) | Population Healthy Nuclei (%) | Population Hoechst High Intensity Objects (%) | Population Membrane Permeable-Phenotype (%) | Population Mitochondria Different-Phenotype (%) | Population Mitotic Cells (%) | Population Normal (%) | Population Pyknosed Nuclei (%) | Population Tubulin-Different-Phenotype (%)
OCCCNc1cc(-c2ccnc(Nc3cccc(Cl)c3)n2)ccn1 | 95% and 100% | 56% and 59% | 22% and 11% | 16% and 12% | 30% | 14% and 20% | 4% and 0% | 83% and 87% | 21% and 28% | 26% and 10%
Cc1nn(C)c2nc(NNC(=O)Nc3cc(Cl)nc(Cl)c3)cc(C(C)C)c12 | 88% and 86% | 17% and 21% | 75% and 65% | 2% and 1% | 4% and 8% | 3% and 4% | 11% and 13% | 97% and 98% | 7% and 12% | 2% and 5%

same assay, conditions: human, 48 h, 1 µM, compound concentration 1 uM

SMILES | Total Cell Count
OCCCNc1cc(-c2ccnc(Nc3cccc(Cl)c3)n2)ccn1 | 227 and 99
Cc1nn(C)c2nc(NNC(=O)Nc3cc(Cl)nc(Cl)c3)cc(C(C)C)c12 | 504 and 247

same assay, conditions: human, 48 h, 10 µM, compound concentration 10 uM

SMILES | Population Apoptotic (%) | Population Fragmented Nuclei (%) | Population Healthy Nuclei (%) | Population Hoechst High Intensity Objects (%) | Population Membrane Permeable-Phenotype (%) | Population Mitochondria Different-Phenotype (%) | Population Mitotic Cells (%) | Population Normal (%) | Population Pyknosed Nuclei (%) | Population Tubulin-Different-Phenotype (%)
OCCCNc1cc(-c2ccnc(Nc3cccc(Cl)c3)n2)ccn1 | 94% and 96% | 47% and 50% | 31% and 25% | 21% and 23% | 43% and 65% | 45% and 34% | 5% and 4% | 78% and 76% | 21% and 24% | 45% and 65%
Cc1nn(C)c2nc(NNC(=O)Nc3cc(Cl)nc(Cl)c3)cc(C(C)C)c12 | 83% and 80% | 24% | 43% and 48% | 9% and 6% | 51% | 46% and 63% | 16% and 20% | 90% and 93% | 32% and 27% | 49% and 57%

same assay, conditions: human, 48 h, 10 µM, compound concentration 10 uM

SMILES | Total Cell Count
OCCCNc1cc(-c2ccnc(Nc3cccc(Cl)c3)n2)ccn1 | 223 and 134
Cc1nn(C)c2nc(NNC(=O)Nc3cc(Cl)nc(Cl)c3)cc(C(C)C)c12 | 244 and 115
